From ChEMBL document CHEMBL1154891, “Cytotoxic acylphloroglucinol derivatives from the twigs of Garcinia cowa” (J Nat Prod, 2010)
Activity calls are given as the source filed them. The rule behind the calls is not given here.

Key:
[1] = Cytotoxicity against human CCD-18Co cells at 5 uM after 24 hrs by MTT assay
[2] = test system: HT-29; test: Cytotoxicity against human HT-29 cells at 5 uM after 24 hrs by MTT assay; format: functional
[3] = Cytotoxicity against human CCD-18Co cells at 5 uM after 24 hrs by MTT assay; format: cell-based
Method in brief: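 CCD-18Co colon fibroblasts grown in MEM with 10% FBS and HEPES at 37 °C, 5% CO2, seeded overnight at 7 × 10^3 cells/well. MTT added for 3 h at 37 °C, formazan dissolved in DMSO, A570 read with 620 nm background subtraction. Untreated = 100%. Triplicate, ≥3 independent experiments, mean + SEM.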

[4] = test system: HCT-116; test: Cytotoxicity against human HCT116 cells at 5 uM after 24 hrs by MTT assay; format: functional, cell-based
[5] = test system: HT-29; test: Cytotoxicity against human HT-29 cells after 24 hrs by MTT assay; format: functional, cell-based; conditions: HT-29, 24 h
Method in brief: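 MTT read-out: 3 h at 37 °C, DMSO solubilization, A570 with 620 nm background. Viability relative to untreated control; IC50 derived. Cisplatin in saline run in parallel as positive control. Mean + SEM.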

Structure (SMILES) | Activity [1] | Activity [2] | Activity [3] | Activity [4] | IC50 [5] [µM]
C=C(C)[C@@H]1C[C@]23C[C@@H](CC=C(C)C)C(C)(C)[C@](CC=C(C)C)(C(=O)C(C(=O)c4ccc(O)c(O)c4)=C2O[C@H]1C=C(C)C)C3=O [GARCICOWIN D] | Non-toxic | 57.7% | Non-toxic |  | 
CC(C)=CCC/C(C)=C/C[C@@H]1C[C@]2(CC=C(C)C)C(=O)[C@@](CC=C(C)C)(C(=O)C(C(=O)c3cccc(O)c3)=C2O)[C@@]1(C)CCC=C(C)C [GARCICOWIN B] | Non-toxic |  | Non-toxic |  | 
CC(C)=CC[C@H]1C[C@@]23C[C@@H](CC=C(C)C)C(C)(C)[C@@](CC=C(C)C)(C(=O)C(C(=O)c4ccc(O)c(O)c4)=C2OC1(C)C)C3=O [CAMBOGIN] | Non-toxic | Active | Non-toxic | Active | 
CC(C)=CCC/C(C)=C/C[C@@H]1C[C@]2(CC=C(C)C)C(=O)[C@@](CC=C(C)C)(C(=O)C(C(=O)c3ccc(O)c(O)c3)=C2O)[C@@]1(C)CCC=C(C)C [OBLONGIFOLIN C] | Non-toxic | Active | Non-toxic | Active | 
CC(C)=CC[C@@H]1C[C@@]23C[C@@H](CC=C(C)C)C(C)(C)[C@](CC=C(C)C)(C(=O)C(C(=O)c4ccc(O)c(O)c4)=C2OC1(C)C)C3=O | Non-toxic | Active | Non-toxic | Active | 5.1
CC(C)=CCC/C(C)=C/C[C@H]1CC(C)(C)OC2=CC(=O)[C@]3(CC=C(C)C)C(=O)[C@@]21CC[C@]3(C)CCC=C(C)C [GARCICOWIN A] | Non-toxic |  | Non-toxic |  | 
C=C(C)[C@@H]1C[C@]23C[C@H](CC=C(C)C)C(C)(C)[C@](CC=C(C)C)(C(=O)C(C(=O)c4ccc(O)c(O)c4)=C2O[C@H]1C=C(C)C)C3=O [GARCINIALIPTONE B] | Non-toxic | 73.8% | Non-toxic |  | 
CC(C)=CCC/C(C)=C/C[C@H]1C[C@]2(C/C=C(\C)CCC=C(C)C)C(=O)[C@@](CC=C(C)C)(C(=O)C(C(=O)c3ccc(O)c(O)c3)=C2O)C1(C)C [OBLONGIFOLIN D] | Non-toxic | inactive | Non-toxic | inactive | 
CC(C)=CCC/C(C)=C/C[C@@H]1C[C@]2(CC=C(C)C)C(=O)[C@@](CC=C(C)C)(C(=O)C(C(=O)c3ccc(O)c(O)c3)=C2O)C1(C)C [OBLONGIFOLIN B] | Non-toxic | Active | Non-toxic | Active | 
CC(C)=CCC/C(C)=C/C[C@@H]1C[C@@]2(C/C=C(\C)CCC=C(C)C)C(=O)[C@](CC=C(C)C)(C(=O)C(C(=O)c3ccc(O)c(O)c3)=C2O)C1(C)C [GUTTIFERONE B] | Non-toxic | Active | Non-toxic | Active | 
